ChEMBL document CHEMBL1806486, “Discovery and evaluation of 3-phenyl-1H-5-pyrazolylamine-based derivatives as potent, selective and efficacious inhibitors of FMS-like tyrosine kinase-3 (FLT3)” (Bioorg Med Chem, 2011)

Key:
[1] = target: Receptor-type tyrosine-protein kinase FLT3 (Homo sapiens) (UniProt P36888); test: Inhibition of GST-tagged FLT3 expressing wild type kinase domain expressed in Sf9 insect cells at 1 uM after 4 hrs by Kinase-Glo assay
[2] = test system: MOLM-13; test: Antiproliferation activity against human MOLM13 cells expressing FLT3 mutation assessed as cell viability after 72 hrs by MTS method; assay type: functional; details: MOLM-13, 72 h
[3] = target: T1, Receptor-type tyrosine-protein kinase FLT3 (Homo sapiens, UniProt P36888); test: Inhibition of GST-tagged FLT3 expressing wild type kinase domain expressed in Sf9 insect cells after 4 hrs by Kinase-Glo assay
T1 sequence (P36888 whole entry): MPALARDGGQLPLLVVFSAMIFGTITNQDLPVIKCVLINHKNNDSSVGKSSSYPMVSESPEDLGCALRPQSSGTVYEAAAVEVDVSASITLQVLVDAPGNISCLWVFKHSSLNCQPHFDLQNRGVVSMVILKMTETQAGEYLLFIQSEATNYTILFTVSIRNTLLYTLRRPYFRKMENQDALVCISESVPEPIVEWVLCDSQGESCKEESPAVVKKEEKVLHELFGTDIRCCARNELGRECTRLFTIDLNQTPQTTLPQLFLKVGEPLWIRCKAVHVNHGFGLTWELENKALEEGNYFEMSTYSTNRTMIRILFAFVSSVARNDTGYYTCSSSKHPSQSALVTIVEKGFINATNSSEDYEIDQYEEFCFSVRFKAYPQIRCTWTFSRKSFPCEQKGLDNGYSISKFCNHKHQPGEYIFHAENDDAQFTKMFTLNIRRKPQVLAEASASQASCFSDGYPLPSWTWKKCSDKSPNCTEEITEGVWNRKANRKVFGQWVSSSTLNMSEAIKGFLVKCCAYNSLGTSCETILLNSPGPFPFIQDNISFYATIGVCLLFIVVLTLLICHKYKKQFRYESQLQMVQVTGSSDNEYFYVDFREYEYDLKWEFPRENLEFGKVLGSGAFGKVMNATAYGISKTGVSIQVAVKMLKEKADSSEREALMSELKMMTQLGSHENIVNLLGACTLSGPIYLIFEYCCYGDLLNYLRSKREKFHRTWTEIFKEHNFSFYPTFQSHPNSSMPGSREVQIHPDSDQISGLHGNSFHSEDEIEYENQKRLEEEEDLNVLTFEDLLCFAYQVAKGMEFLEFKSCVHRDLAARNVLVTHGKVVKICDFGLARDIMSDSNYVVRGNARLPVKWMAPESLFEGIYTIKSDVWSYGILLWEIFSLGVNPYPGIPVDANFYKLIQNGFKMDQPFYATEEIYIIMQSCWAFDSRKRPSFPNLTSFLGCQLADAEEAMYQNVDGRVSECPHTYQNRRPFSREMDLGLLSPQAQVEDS

[4] = target: T2, Aurora kinase A (Homo sapiens, UniProt O14965); test: Inhibition of recombinant GST-tagged Aurora A expressed in Sf9 insect cells after 90 mins by Kinase-Glo assay
T2 sequence (O14965 whole entry): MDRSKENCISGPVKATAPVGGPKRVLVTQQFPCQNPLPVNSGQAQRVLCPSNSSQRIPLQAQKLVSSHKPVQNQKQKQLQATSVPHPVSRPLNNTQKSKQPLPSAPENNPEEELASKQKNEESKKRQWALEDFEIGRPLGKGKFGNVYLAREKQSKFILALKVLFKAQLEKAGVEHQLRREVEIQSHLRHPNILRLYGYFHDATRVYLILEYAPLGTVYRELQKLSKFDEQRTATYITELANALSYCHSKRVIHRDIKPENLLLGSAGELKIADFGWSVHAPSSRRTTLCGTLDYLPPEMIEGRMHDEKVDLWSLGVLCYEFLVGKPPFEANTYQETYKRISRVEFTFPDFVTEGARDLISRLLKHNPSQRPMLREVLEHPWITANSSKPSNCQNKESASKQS
Procedure, shortened: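 GST-Aurora A kinase domain (S123–S401, 150 ng) from Sf9 cells. Buffer was 50 mM Tris-HCl pH 7.4 with 10 mM NaCl, 10 mM MgCl2, 0.01% BSA and 1 mM DTT. Kinase-Glo Plus was added for 20 min at 25 °C before the luminescence read.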

[5] = target: T3, Vascular endothelial growth factor receptor 2 (Homo sapiens, UniProt P35968); test: Inhibition of recombinant GST-tagged VEGFR2 expressed in Sf9 insect cells after 120 mins by Kinase-Glo assay; assay type: cell-based
[6] = target: Vascular endothelial growth factor receptor 1 (Homo sapiens, UniProt P17948); test: Inhibition of recombinant GST-tagged VEGFR1 expressed in Sf9 insect cells after 120 mins by Kinase-Glo assay
Procedure, shortened: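 GST-VEGFR1 (R781–I1338) or GST-VEGFR2 (V789–V1356) kinase domain, 50–100 ng, from Sf9 cells. Read-out was Kinase-Glo Plus luminescence.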

[7] = test system: MV4-11; test: Antiproliferation activity against FLT3/ITD harboring human MV4-11 cells after 72 hrs by MTS method; assay type: functional; details: MV4-11, 72 h
[8] = Antiproliferation activity against human RS4:11 cells expressing wild type FLT3 after 72 hrs by MTS method; assay type: functional; details: RS4-11, 72 h
[9] = test system: K562; test: Antiproliferation activity against human K562 cells expressing wild type BCR/ABL after 72 hrs by MTS method; assay type: functional; details: K562, 72 h
[10] = test system: MOLT-4; test: Antiproliferation activity against human MOLT4 after 72 hrs by MTS method; assay type: functional; details: MOLT-4, 72 h
[11] = target: Aurora kinase A (Homo sapiens) (UniProt O14965); test: Inhibition of recombinant GST-tagged Aurora A expressed in Sf9 insect cells at 1 uM after 90 mins by Kinase-Glo assay
[12] = target: T3, Vascular endothelial growth factor receptor 2; test: Inhibition of recombinant GST-tagged VEGFR2 expressed in Sf9 insect cells at 1 uM after 120 mins by Kinase-Glo assay
[13] = AUC (0 to infinity) in Sprague-Dawley rat at 5 mg/kg, iv; assay type: ADME, organism-based; parameters: time infinity, dose 5 mg/kg, route intravenous; details: plasma
[14] = Clearance in Sprague-Dawley rat at 5 mg/kg, iv; assay type: ADME, organism-based; parameters: dose 5 mg/kg, route intravenous; details: in vivo
[15] = Volume of distribution at steady state in Sprague-Dawley rat at 5 mg/kg, iv; assay type: ADME, organism-based; parameters: dose 5 mg/kg, route intravenous; details: in vivo, read-out: Vdss
[16] = Half life in Sprague-Dawley rat at 5 mg/kg, iv; assay type: ADME, organism-based; parameters: dose 5 mg/kg, route intravenous; details: in vivo
[17] = test system: Mus musculus; test: Toxicity in athymic nu/nu nude mouse assessed as lethality at 50 mg/kg, iv for continuous 5 days; assay type: organism-based; parameters: dose 50 mg/kg, route intravenous; details: in vivo, 120 h
[18] = test system: Mus musculus; test: Toxicity in normal mouse assessed as reduction of body weight at 50 mg/kg, iv for continuous 5 days; details: in vivo, 120 h

T3 sequence (P35968 whole entry): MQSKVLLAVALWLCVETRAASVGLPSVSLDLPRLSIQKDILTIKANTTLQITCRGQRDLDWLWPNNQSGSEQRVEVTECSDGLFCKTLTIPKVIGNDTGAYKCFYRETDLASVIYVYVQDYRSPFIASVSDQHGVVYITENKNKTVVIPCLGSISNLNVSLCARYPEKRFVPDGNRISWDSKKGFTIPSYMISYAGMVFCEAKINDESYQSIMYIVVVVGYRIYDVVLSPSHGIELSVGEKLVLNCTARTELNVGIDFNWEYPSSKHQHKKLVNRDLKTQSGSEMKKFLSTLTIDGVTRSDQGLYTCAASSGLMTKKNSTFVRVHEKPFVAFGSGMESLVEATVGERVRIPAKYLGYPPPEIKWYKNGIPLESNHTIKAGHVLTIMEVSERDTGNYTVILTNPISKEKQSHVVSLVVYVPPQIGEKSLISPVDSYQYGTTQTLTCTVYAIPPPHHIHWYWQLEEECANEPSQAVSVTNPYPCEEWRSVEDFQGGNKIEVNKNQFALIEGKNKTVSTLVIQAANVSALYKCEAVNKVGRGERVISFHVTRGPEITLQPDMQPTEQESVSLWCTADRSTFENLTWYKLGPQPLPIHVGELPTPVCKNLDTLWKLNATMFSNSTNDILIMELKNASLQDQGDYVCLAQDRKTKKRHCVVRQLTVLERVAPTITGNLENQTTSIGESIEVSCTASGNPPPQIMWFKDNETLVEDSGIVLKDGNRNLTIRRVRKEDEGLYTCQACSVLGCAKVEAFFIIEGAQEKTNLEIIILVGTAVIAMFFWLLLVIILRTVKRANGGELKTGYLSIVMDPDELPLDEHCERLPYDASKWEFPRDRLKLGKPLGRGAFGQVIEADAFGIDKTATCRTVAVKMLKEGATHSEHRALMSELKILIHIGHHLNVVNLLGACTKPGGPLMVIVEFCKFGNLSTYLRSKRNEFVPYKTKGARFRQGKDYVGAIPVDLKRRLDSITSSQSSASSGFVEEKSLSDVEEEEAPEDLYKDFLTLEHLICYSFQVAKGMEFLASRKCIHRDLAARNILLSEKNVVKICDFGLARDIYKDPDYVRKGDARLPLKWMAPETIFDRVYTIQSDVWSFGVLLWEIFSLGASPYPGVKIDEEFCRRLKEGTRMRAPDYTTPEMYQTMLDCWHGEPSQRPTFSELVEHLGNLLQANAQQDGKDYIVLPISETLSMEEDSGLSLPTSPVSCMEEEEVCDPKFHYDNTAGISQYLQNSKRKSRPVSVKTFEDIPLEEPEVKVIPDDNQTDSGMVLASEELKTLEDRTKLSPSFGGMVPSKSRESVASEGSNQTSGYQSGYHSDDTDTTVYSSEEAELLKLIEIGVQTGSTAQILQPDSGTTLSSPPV
Vascular endothelial growth factor receptor 1, sequence (P17948 whole entry, the tested form may be a part): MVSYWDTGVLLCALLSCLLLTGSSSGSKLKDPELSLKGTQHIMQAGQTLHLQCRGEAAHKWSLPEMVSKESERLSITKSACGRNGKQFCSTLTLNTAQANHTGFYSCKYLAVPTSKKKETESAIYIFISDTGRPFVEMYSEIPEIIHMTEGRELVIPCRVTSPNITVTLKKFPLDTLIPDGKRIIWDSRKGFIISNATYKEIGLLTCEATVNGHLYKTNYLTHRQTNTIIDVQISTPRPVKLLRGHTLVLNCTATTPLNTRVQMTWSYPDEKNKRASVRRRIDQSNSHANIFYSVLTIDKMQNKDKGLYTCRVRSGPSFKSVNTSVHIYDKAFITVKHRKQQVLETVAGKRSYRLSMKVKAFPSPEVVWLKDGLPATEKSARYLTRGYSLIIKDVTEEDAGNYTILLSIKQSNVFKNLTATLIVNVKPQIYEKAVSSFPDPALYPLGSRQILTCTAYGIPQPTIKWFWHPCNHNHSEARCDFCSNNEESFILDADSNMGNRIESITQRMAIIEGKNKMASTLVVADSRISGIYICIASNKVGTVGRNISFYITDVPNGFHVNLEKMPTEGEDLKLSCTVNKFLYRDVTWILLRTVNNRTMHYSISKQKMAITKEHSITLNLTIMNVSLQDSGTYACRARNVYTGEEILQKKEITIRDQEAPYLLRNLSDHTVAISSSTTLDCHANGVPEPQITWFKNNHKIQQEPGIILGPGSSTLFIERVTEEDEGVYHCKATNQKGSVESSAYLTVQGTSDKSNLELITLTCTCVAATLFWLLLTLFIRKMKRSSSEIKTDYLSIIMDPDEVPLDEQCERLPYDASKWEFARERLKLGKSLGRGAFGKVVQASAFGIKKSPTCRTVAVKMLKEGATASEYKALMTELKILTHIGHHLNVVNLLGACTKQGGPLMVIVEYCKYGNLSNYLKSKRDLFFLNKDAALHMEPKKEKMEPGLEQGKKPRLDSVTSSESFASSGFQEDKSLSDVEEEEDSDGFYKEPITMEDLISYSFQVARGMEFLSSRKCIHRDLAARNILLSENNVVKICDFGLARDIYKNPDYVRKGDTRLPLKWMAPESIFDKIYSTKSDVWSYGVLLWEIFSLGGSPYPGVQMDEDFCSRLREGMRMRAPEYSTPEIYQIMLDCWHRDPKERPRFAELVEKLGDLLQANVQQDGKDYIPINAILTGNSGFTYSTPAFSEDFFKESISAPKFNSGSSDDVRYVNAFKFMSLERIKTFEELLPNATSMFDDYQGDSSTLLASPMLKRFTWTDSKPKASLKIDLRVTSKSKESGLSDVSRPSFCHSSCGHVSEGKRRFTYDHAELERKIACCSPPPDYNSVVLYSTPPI

| Structure (SMILES) | GI50 [2] [µM] | IC50 [3] [µM] | IC50 [4] [µM] | IC50 [5] [µM] | IC50 [6] [µM] | further results |
| --- | --- | --- | --- | --- | --- | --- |
| O=C(Nc1cc(-c2cccc(NS(=O)(=O)c3ccccc3)c2)n[nH]1)c1ccccc1 |  |  |  |  |  | inhibition [1]: 54% |
| CN1CCN(c2ccc(C(=O)Nc3cc(-c4cccc(NC(=O)Nc5ccccc5)c4)n[nH]3)cc2)CC1 | 0.15 | 0.02 |  |  |  |  |
| O=C(Nc1cc(-c2cccc(NS(=O)(=O)c3ccccc3)c2)n[nH]1)c1cccc(N2CCOCC2)c1 | 0.26 | > 1 | > 1 | > 1 | > 1 |  |
| Cc1nc(NCCN2CCOCC2)cc(Nc2cc(-c3cccc(NS(=O)(=O)c4ccccc4)c3)n[nH]2)n1 | 0.46 | 0.06 | > 1 | > 1 | > 1000 |  |
| O=C(Nc1cc(-c2cccc(NS(=O)(=O)c3ccccc3)c2)n[nH]1)c1cccc(C(F)(F)F)c1 |  | > 1 |  |  |  |  |
| CNC(=O)c1cc(Oc2ccc(NC(=O)Nc3ccc(Cl)c(C(F)(F)F)c3)cc2)ccn1 [SORAFENIB] |  |  |  |  |  | GI50 [7]: 0.03 µM; GI50 [8]: 9.4 µM; GI50 [9]: 6.2 µM; GI50 [10]: 9 µM |
| O=C(O)c1cccc(C(=O)Nc2cc(-c3cccc(NS(=O)(=O)c4ccccc4)c3)n[nH]2)c1 |  |  |  |  |  | inhibition [1]: 56% |
| O=C(O)c1ccc(C(=O)Nc2cc(-c3cccc(NS(=O)(=O)c4ccccc4)c3)n[nH]2)cc1 |  |  |  |  |  | inhibition [1]: 61% |
| O=C(Nc1cc(-c2cccc(NS(=O)(=O)c3ccccc3)c2)n[nH]1)c1ccc(OCCN2CCCC2)cc1 | 0.025 | 0.007 | 1.17 | 0.2 | 0.27 | AUC(0-inf) [13]: 3940 ng·h/mL; clearance [14]: 22.3 mL/min/kg; Vd [15]: 10.7 L/kg; half-life [16]: 9.9 h; Activity [17]: Toxic; Activity [18]: Toxic |
| CN1CCN(c2ccc(C(=O)Nc3cc(-c4cccc(NS(=O)(=O)c5ccccc5)c4)n[nH]3)cc2)CC1 | 0.012 | 0.013 | 0.34 | 0.13 | 0.21 | AUC(0-inf) [13]: 551 ng·h/mL; clearance [14]: 102 mL/min/kg; Vd [15]: 15.5 L/kg; half-life [16]: 4.5 h; Activity [17]: Toxic; Activity [18]: Toxic |
| Cc1nc(Nc2cc(-c3cccc(NS(=O)(=O)c4ccccc4)c3)n[nH]2)cc(N2CCN(CCO)CC2)n1 | 0.024 | 0.05 | 0.17 | 0.14 | > 1 |  |
| CN1CCN(c2ccc(C(=O)Nc3cc(-c4cccc(NC(=O)c5ccccc5)c4)n[nH]3)cc2)CC1 | 0.21 | 0.27 |  |  |  |  |
| CN1CCN(c2cccc(C(=O)Nc3cc(-c4cccc(NS(=O)(=O)c5ccccc5)c4)n[nH]3)c2)CC1 | 0.19 | 0.065 | 0.85 | 0.41 | > 1 |  |
| O=C(Nc1cc(-c2cccc(NS(=O)(=O)c3ccccc3)c2)n[nH]1)c1ccc(N2CCOCC2)cc1 | 0.1 | 0.029 | 0.39 | 0.45 | > 1 |  |
| CN1CCN(c2ccc(C(=O)Nc3cc(-c4cccc(NS(=O)(=O)c5ccc(Cl)cc5)c4)n[nH]3)cc2)CC1 | 0.074 | 0.12 | 4.99 | > 1 | 0.57 |  |
| CN1CCN(c2ccc(C(=O)Nc3cc(-c4cccc(N)c4)n[nH]3)cc2)CC1 | 0.077 | 0.014 |  |  |  |  |
| CCS(=O)(=O)Nc1cccc(-c2cc(NC(=O)c3ccc(N4CCN(C)CC4)cc3)[nH]n2)c1 | 0.033 | 0.36 | > 1 | > 1 | > 1 |  |
| CCCCS(=O)(=O)Nc1cccc(-c2cc(Nc3cc(N4CCN(C)CC4)nc(C)n3)[nH]n2)c1 | 0.16 | 0.11 | > 1 | > 1 | > 1 |  |
| Cc1cccc(S(=O)(=O)Nc2cccc(-c3cc(Nc4cc(N5CCN(C)CC5)nc(C)n4)[nH]n3)c2)c1 | 0.078 | 0.12 | > 1 | > 1 | > 1 |  |
| Cc1cccc(S(=O)(=O)Nc2cccc(-c3cc(NC(=O)c4ccc(N5CCN(C)CC5)cc4)[nH]n3)c2)c1 | 0.016 | 0.007 | 0.43 | 0.07 | 0.14 | AUC(0-inf) [13]: 1200 ng·h/mL; clearance [14]: 67.4 mL/min/kg; Vd [15]: 2.6 L/kg; half-life [16]: 1.7 h; Activity [17]: Toxic; Activity [18]: Toxic |

The next lines start with results.

| GI50 [2] [µM] | IC50 [3] [µM] | IC50 [4] [µM] | IC50 [5] [µM] | IC50 [6] [µM] | Structure (SMILES) | further results |
| --- | --- | --- | --- | --- | --- | --- |
| 0.044 | 0.16 | > 1 | > 1 | > 1 | CC(C)S(=O)(=O)Nc1cccc(-c2cc(NC(=O)c3ccc(N4CCN(C)CC4)cc3)[nH]n2)c1 |  |
|  | > 1 |  |  |  | O=C(Nc1cc(-c2cccc(NS(=O)(=O)c3ccccc3)c2)n[nH]1)c1ccc(C(F)(F)F)cc1 |  |
| 0.024 | 0.015 |  | > 1 | > 1 | Cc1ccc(S(=O)(=O)Nc2cccc(-c3cc(NC(=O)c4ccc(N5CCN(C)CC5)cc4)[nH]n3)c2)cc1 | inhibition [11]: 50% |
| 0.056 | 0.1 | 1.64 | 2.72 | 2.61 | CCCS(=O)(=O)Nc1cccc(-c2cc(NC(=O)c3ccc(N4CCN(C)CC4)cc3)[nH]n2)c1 |  |
| 0.05 | 0.09 | > 1 | 0.16 | 0.42 | COc1ccc(S(=O)(=O)Nc2cccc(-c3cc(NC(=O)c4ccc(N5CCN(C)CC5)cc4)[nH]n3)c2)cc1 |  |
| 0.18 | 0.071 | > 1 |  | > 1 | Cc1nc(NCCN(C)C)cc(Nc2cc(-c3cccc(NS(=O)(=O)c4ccccc4)c3)n[nH]2)n1 | inhibition [12]: 55% |
| 0.039 | 0.008 | 1.71 | 0.25 | 0.04 | CN1CCN(c2ccc(C(=O)Nc3cc(-c4cccc(NS(=O)(=O)c5cccc(Cl)c5)c4)n[nH]3)cc2)CC1 |  |
| 0.05 | 0.59 |  |  |  | CN1CCN(c2ccc(C(=O)Nc3cc(-c4ccc(NS(=O)(=O)c5ccccc5)cc4)n[nH]3)cc2)CC1 |  |
| 0.072 | 0.07 |  | > 1 | > 1 | O=C(Nc1cc(-c2cccc(NS(=O)(=O)c3ccccc3)c2)n[nH]1)c1ccc(OCCN2CCOCC2)cc1 | inhibition [11]: 50% |
